Legend:
[1] = Retardation factor of the compound by HPTLC method; type: physicochemical
In short: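 Pre-coated silica gel 60 F254 plates (200 µm layer); 5 µl sample applied as 5 mm bands; toluene/acetonitrile (9:1) mobile phase, ascending development to 90 mm in a chamber pre-saturated 15 min.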

Rattus norvegicus [2] = experiment: Antihypertensive activity in Norwegian albino rat model of DOCA-salt-induced hypertension assessed as inhibition of systolic blood pressure at 10 mg/kg, po after 5 hrs by non-invasive tail cuff method relative to control; type: functional
In short: (§1)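 DOCA-salt hypertensive rats; systolic pressure by tail cuff after 10 mg/kg, recorded hourly from 0 to 10 h; percent inhibition computed. Data as mean ± SEM, repeated-measures ANOVA.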

Rattus norvegicus [3] = experiment: Antihypertensive activity in Norwegian albino rat assessed as inhibition of systolic blood pressure at 10 mg/kg, po after 3 hrs by invasive carotid artery cannulation method relative to control; type: functional
[4] = AUC (0 to infinity) in Sprague-Dawley rat at 20 mg/kg, po by HPLC method; type: ADME, organism-based; parameters: dose 20 mg/kg, route oral, time infinity; settings: in vivo
[5] = Inhibition of porcine kidney ACE assessed as reduction in hippuryl-histidyl-leucine hydrolysis to hippuric acid release incubated for 30 mins high-throughput colorimetric method; parameters: species or system Sus scrofa
In short: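 Porcine kidney ACE in 1 M sodium borate buffer pH 8.2 with 0.3 M NaCl and 5 mM HHL substrate (stock); 37 °C for 30 min, stopped with 1 M HCl. Released hippuric acid complexed with pyridine and benzene sulfonyl chloride, cooled on ice, yellow colour read at 410 nm; IC50 from log plots, at least five determinations per concentration.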

Rattus norvegicus [6] = experiment: Gastrointestinal toxicity in Norwegian rat assessed as ulcerative index at 50 mg/kg, po after 17 hrs; type: organism-based; settings: in vivo
Rattus norvegicus [7] = experiment: Antihypertensive activity in Norwegian albino rat assessed as inhibition of systolic blood pressure at 10 mg/kg, po after 0.15 hrs by invasive carotid artery cannulation method relative to control; type: functional
[8] = Elimination half life in Sprague-Dawley rat at 20 mg/kg, po by HPLC method; type: ADME, organism-based; settings: in vivo, read-out: beta t1/2 (converted)
[9] = Retention time of the compound by HPLC method; type: physicochemical
In short: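 HPLC run with 20 µl injection, 1.0 ml/min flow, 25 °C, detection at 343 nm or 258 nm depending on compound.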

Rattus norvegicus [10] = experiment: Antihypertensive activity in Norwegian albino rat model of DOCA-salt-induced hypertension assessed as inhibition of systolic blood pressure at 10 mg/kg, po after 1 hr by non-invasive tail cuff method relative to control; type: functional; in short: as §1
Rattus norvegicus [11] = experiment: Antihypertensive activity in Norwegian albino rat model of DOCA-salt-induced hypertension assessed as inhibition of systolic blood pressure at 10 mg/kg, po after 2 hrs by non-invasive tail cuff method relative to control; type: functional; in short: as §1
[12] = molecular target: Myosin light chain kinase, smooth muscle (Homo sapiens, UniProt Q15746); experiment: Inhibition of MLCK (unknown origin) incubated for 15 mins using [gamma-32P]-ATP by scintillation counting method
Sequence of Myosin light chain kinase, smooth muscle (Q15746 whole entry): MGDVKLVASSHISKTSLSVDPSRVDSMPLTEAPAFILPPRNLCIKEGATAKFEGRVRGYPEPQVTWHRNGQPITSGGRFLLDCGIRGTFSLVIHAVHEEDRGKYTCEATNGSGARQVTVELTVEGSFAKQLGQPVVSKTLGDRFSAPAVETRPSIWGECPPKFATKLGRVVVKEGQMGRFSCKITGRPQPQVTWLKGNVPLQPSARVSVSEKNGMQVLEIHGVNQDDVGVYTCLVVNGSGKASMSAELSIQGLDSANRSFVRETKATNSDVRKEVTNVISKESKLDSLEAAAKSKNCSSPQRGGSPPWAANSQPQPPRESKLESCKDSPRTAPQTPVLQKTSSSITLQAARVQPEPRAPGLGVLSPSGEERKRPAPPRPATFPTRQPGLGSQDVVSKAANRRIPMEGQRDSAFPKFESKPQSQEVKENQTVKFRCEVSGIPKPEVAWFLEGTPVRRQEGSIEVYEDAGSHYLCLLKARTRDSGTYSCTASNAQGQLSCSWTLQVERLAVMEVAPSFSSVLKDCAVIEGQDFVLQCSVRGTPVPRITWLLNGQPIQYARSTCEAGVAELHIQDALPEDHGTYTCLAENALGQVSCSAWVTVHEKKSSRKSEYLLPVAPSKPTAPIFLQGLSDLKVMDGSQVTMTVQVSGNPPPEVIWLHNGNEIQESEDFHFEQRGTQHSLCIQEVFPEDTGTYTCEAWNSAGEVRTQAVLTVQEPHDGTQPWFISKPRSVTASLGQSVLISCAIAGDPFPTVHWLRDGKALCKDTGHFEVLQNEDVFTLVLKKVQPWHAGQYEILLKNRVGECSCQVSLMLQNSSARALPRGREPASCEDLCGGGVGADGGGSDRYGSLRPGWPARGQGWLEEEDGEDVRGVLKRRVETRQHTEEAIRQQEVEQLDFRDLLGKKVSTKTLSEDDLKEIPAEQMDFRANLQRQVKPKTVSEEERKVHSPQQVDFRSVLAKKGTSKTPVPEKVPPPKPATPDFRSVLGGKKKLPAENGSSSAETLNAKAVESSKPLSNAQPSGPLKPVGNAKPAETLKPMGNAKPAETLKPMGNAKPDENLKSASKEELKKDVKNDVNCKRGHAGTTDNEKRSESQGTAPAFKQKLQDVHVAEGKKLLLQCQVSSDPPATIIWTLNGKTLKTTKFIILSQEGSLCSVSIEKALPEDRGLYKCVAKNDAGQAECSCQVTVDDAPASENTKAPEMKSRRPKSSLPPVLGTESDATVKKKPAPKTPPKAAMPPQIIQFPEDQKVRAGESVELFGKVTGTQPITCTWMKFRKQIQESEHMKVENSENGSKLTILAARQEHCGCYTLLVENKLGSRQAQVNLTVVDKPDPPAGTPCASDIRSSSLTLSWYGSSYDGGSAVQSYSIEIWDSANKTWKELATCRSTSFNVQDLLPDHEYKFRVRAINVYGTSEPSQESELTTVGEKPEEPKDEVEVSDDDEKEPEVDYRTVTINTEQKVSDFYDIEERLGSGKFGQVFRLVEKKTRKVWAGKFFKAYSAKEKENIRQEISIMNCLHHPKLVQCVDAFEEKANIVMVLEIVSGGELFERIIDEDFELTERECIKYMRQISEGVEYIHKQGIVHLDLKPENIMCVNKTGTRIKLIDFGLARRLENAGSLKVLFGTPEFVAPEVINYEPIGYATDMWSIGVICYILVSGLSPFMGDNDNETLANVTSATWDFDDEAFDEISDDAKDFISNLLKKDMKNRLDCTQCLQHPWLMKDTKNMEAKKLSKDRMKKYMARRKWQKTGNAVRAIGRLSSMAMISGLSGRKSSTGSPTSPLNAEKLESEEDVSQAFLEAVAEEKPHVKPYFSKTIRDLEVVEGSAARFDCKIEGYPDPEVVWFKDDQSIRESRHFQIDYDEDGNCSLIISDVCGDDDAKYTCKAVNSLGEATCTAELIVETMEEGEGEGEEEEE
In short: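 Active MLCK thawed on ice with kinase assay and dilution buffers and substrate; reaction with γ-32P-ATP incubated 15 min at 30 °C in a water bath, spotted on phosphocellulose P81 paper, washed three times ~10 min in 1% phosphoric acid. Radioactivity by scintillation counting, blank-corrected cpm converted to specific activity (nmol/min/mg); IC50 from log plots, at least five determinations per concentration.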

Rattus norvegicus [13] = experiment: Antihypertensive activity in Norwegian albino rat model of DOCA-salt-induced hypertension assessed as inhibition of systolic blood pressure at 10 mg/kg, po after 8 hrs by non-invasive tail cuff method relative to control; type: functional; in short: as §1
[14] = Cmax in Sprague-Dawley rat at 10 mg/kg, iv by HPLC method; type: ADME, organism-based; parameters: dose 10 mg/kg, route intravenous; settings: in vivo
Rattus norvegicus [15] = experiment: Antihypertensive activity in Norwegian albino rat assessed as inhibition of systolic blood pressure at 10 mg/kg, po after 0.3 hrs by invasive carotid artery cannulation method relative to control; type: functional
[16] = Elimination half life in Sprague-Dawley rat at 10 mg/kg, iv by HPLC method; type: ADME, organism-based; settings: in vivo, read-out: beta t1/2 (converted)
Rattus norvegicus [17] = experiment: Antihypertensive activity in Norwegian albino rat assessed as inhibition of systolic blood pressure at 10 mg/kg, po after 1 hr by invasive carotid artery cannulation method relative to control; type: functional
[18] = Tmax in Sprague-Dawley rat at 20 mg/kg, po by HPLC method; type: ADME, organism-based; settings: in vivo
Rattus norvegicus [19] = experiment: Antihypertensive activity in Norwegian albino rat model of DOCA-salt-induced hypertension assessed as inhibition of systolic blood pressure at 10 mg/kg, po after 4 hrs by non-invasive tail cuff method relative to control; type: functional; in short: as §1
Rattus norvegicus [20] = experiment: Antihypertensive activity in Norwegian albino rat model of DOCA-salt-induced hypertension assessed as inhibition of systolic blood pressure at 10 mg/kg, po after 9 hrs by non-invasive tail cuff method relative to control; type: functional; in short: as §1
[21] = Oral bioavailability in Sprague-Dawley rat at 20 mg/kg by HPLC method; type: ADME, organism-based; settings: in vivo
Rattus norvegicus [22] = experiment: Antihypertensive activity in Norwegian albino rat model of DOCA-salt-induced hypertension assessed as inhibition of systolic blood pressure at 10 mg/kg, po after 7 hrs by non-invasive tail cuff method relative to control; type: functional; in short: as §1
Rattus norvegicus [23] = experiment: Antihypertensive activity in Norwegian albino rat model of DOCA-salt-induced hypertension assessed as inhibition of systolic blood pressure at 10 mg/kg, po after 10 hrs by non-invasive tail cuff method relative to control; type: functional; in short: as §1
physchem = settings: buffer, pH 7.4
Rattus norvegicus [24] = experiment: Antihypertensive activity in Norwegian albino rat assessed as inhibition of systolic blood pressure at 10 mg/kg, po after 2 hrs by invasive carotid artery cannulation method relative to control; type: functional
[25] = AUC (0 to infinity) in Sprague-Dawley rat at 10 mg/kg, iv by HPLC method; type: ADME, organism-based; parameters: dose 10 mg/kg, route intravenous, time infinity; settings: in vivo
Rattus norvegicus [26] = experiment: Antihypertensive activity in Norwegian albino rat assessed as inhibition of systolic blood pressure at 10 mg/kg, po after 4 hrs by invasive carotid artery cannulation method relative to control; type: functional
[27] = Cmax in Sprague-Dawley rat at 20 mg/kg, po by HPLC method; type: ADME, organism-based; parameters: dose 20 mg/kg, route oral; settings: in vivo
Rattus norvegicus [28] = experiment: Antihypertensive activity in Norwegian albino rat model of DOCA-salt-induced hypertension assessed as inhibition of systolic blood pressure at 10 mg/kg, po after 6 hrs by non-invasive tail cuff method relative to control; type: functional; in short: as §1
Rattus norvegicus [29] = experiment: Antihypertensive activity in Norwegian albino rat model of DOCA-salt-induced hypertension assessed as inhibition of systolic blood pressure at 10 mg/kg, po after 3 hrs by non-invasive tail cuff method relative to control; type: functional; in short: as §1

CCOC(=O)C1=C(C)N=C2Sc3ccccc3N2C1c1cccc([N+](=O)[O-])c1 (stereo unspecified)
Rf [1]: 4.2
inhibition in vivo at 10 mg/kg (Rattus norvegicus [2]): 23.1%
inhibition in vivo at 10 mg/kg (Rattus norvegicus [3]): 42.2%
AUC(0-inf) [4]: 840 ng·h/mL
IC50 [5]: > 100 µM
UI (Rattus norvegicus [6]): 0.2
inhibition in vivo at 10 mg/kg (Rattus norvegicus [7]): 4%
half-life [8]: 5.4 h
Retention_time [9]: 3.045 min
inhibition in vivo at 10 mg/kg (Rattus norvegicus [10]): 4.89%
inhibition in vivo at 10 mg/kg (Rattus norvegicus [11]): 10.2%
IC50 ([12]; read-out: IC50): 2.1 µM
IC50 ([12]; read-out: pIC50 (converted)): 47600 µM
inhibition in vivo at 10 mg/kg (Rattus norvegicus [13]): 41.8%
Cmax [14]: 1630 ng/mL
inhibition in vivo at 10 mg/kg (Rattus norvegicus [15]): 20%
half-life [16]: 2.5 h
inhibition in vivo at 10 mg/kg (Rattus norvegicus [17]): 21.8%
Tmax [18]: 0.5 h
inhibition in vivo at 10 mg/kg (Rattus norvegicus [19]): 19.1%
inhibition in vivo at 10 mg/kg (Rattus norvegicus [20]): 47.1%
bioavailability [21]: 56.8%
inhibition in vivo at 10 mg/kg (Rattus norvegicus [22]): 37.8%
inhibition in vivo at 10 mg/kg (Rattus norvegicus [23]): 51.1%
logD (physchem): 4.57
inhibition in vivo at 10 mg/kg (Rattus norvegicus [24]): 28.9%
AUC(0-inf) [25]: 1480 ng·h/mL
inhibition in vivo at 10 mg/kg (Rattus norvegicus [26]): 52.4%
Cmax [27]: 400 ng/mL
inhibition in vivo at 10 mg/kg (Rattus norvegicus [28]): 27.6%
inhibition in vivo at 10 mg/kg (Rattus norvegicus [29]): 14.2%
